FXIIa inh – human FXIIa protease inhibitors, primary screen, biochemical, 1536-well; Coagulation factor XII (Homo sapiens), P00748; purified FXIIa, Boc-QGR-AMC fluorogenic substrate, 2 h; inhibition, % at 5 µM; 220,000 tested, 0.3% active; AID 800, 2007; in the data active means inhibition above about 40%;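 further: 0% = enzyme with no compound and 100% = blank without enzyme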
FXIa inh – human FXIa protease inhibitors, primary screen, biochemical, 1536-well; inhibition, % at 5 µM; Coagulation factor XI (Homo sapiens), P03951; purified FXIa, Boc-Glu-Ala-Arg-AMC fluorogenic substrate; 220,000 tested, 0.14% active;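 active means inhibition of at least 40%; inactive means inhibition below 40%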;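 further: fluorescence of freed AMC excited at 355 nm; 0% = enzyme without compound and 100% = no enzyme blank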
Target sequence (P03951 19-387 limits assumed): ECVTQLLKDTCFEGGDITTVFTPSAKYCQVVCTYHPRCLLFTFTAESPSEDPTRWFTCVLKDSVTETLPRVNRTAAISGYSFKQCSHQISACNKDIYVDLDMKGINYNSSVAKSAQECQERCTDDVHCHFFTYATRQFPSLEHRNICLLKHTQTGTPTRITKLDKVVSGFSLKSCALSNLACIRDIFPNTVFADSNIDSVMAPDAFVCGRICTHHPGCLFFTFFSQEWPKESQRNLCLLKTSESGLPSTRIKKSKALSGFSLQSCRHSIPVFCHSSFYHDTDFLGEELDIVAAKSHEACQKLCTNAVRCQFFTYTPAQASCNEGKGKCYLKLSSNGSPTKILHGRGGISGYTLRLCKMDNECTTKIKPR
Target sequence (P03951 388-625 limits assumed): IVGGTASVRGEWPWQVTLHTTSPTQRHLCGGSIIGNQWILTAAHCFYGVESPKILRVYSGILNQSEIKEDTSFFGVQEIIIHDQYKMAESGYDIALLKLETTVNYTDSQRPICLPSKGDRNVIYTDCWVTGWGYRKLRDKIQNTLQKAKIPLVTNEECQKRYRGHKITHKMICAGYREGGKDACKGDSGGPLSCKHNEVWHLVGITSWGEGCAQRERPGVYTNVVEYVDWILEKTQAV
thrombin 1536 – human alpha-thrombin inhibitors, primary screen, counter-screen for coagulation protease inhibitor project, biochemical, 1536-well, fluorogenic AMC substrate. inhibition, % at 5 µM. AID 1046, 2008. Prothrombin (Homo sapiens), P00734. Boc-VPR-AMC fluorogenic substrate cleavage. 220,000 tested, 0.26% active;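 active means inhibition at or above 40%; inactive means inhibition below 40%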;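 further: 0% = enzyme with no compound and 100% = wells without enzyme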
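System: Human alpha-thrombin protein | Medium: pH 7.5 Tris (50 mM) with NaCl 150 mM, Tween 20 0.05% | Times: Enzyme reaction carried out at room temperature | Detection: AMC fluorescence, 355/460 nm | Evaluation: Percent inhibition scaled between no-compound controls and no-enzyme blanks | Benchmarks: Enzyme without compound as high, wells lacking enzyme as low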
KLK5 inh – human KLK5 protease inhibitors, primary screen, biochemical, 1536-well; recombinant hK5, fluorogenic AMC substrate cleavage; AID 873, 2007; 210,000 tested, 0.59% active; Kallikrein-5 (Homo sapiens), Q9Y337; inhibition, % at 5 µM;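 active means inhibition of 40% or more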;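 further: 0% = enzyme controls without compound and 100% = no-enzyme blanks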
m-calpain inh – inhibitors of pig calpain II, primary screen, biochemical, fluorogenic peptide substrate, 1536-well; purified calpain II, 30 min; AID 1236, 2008; inhibition, % at 16 µM; 220,000 tested, 0.37% active;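 active means inhibition above about 50%, limit read from the data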
* hit, by the source's call; . = no result given. Sampled rows, rich in hits. Any-hit rate of the full collection: about 1.4%.

SMILES	FXIIa inh	FXIa inh	thrombin 1536	KLK5 inh	m-calpain inh
CC(C)C(NC(=O)C(Cc1ccccc1)NC(=O)OCc1ccccc1)C(=O)O (configuration not stated)	24	47*	3	21	8
CCOC(=O)c1c(N)sc(C(=O)N2CCCC2)c1C	2	-15	-6	7	2
O=C(Nc1cccc([N+](=O)[O-])c1)c1ccncc1	-1	-1	-7	-7	4
O=c1cc(-c2ccccc2)nc2cc(-c3ccco3)[nH]n12	5	1	-1	-2	-228
C/C(=N\Nc1ccc(Cl)c(C(=O)O)c1)c1cccc([N+](=O)[O-])c1	32	39	56*	32	32
CCOC(=O)Cn1c(=O)oc2cc(S(=O)(=O)NCCCc3ccccc3)ccc21	12	4	2	-9	-38
CC(C)(C)C(=O)Nc1ncccc1C(O)c1cccc(C(F)(F)F)c1 (configuration not stated)	12	-1	3	2	-16
Cc1ccc(/C(N)=N/OC(=O)CCc2ccccc2)cc1	0	-7	-7	0	-2
CCCCC(=O)NC(=S)NNC(=O)CC	15	8	9	-67	-8
C=CCn1c(SCc2c(C)noc2C)nc2cc(C(=O)O)ccc2c1=O	21	11	46*	21	-6
O=S(N1CCc2ccccc21)C12CC3CC(CC(C3)C1)C2 (configuration not stated)	-10	-8	0	-30	103*
COc1ccc(C2CC(=O)c3cnn(-c4nc(C)cc(C)n4)c3C2)cc1OC (configuration not stated)	11	5	2	4	14
CCOC(=O)CSc1nnc(CNC(=O)c2ccc(S(=O)(=O)N3CCOCC3)cc2)n1C	-8	6	0	-24	-10
O=C(CCc1nc2ccccc2s1)OCc1ccccc1	4	4	-6	-13	24
COc1ccc(OC)c(N(CC(=O)N2CCN(c3cc(Cl)ccc3C)CC2)S(C)(=O)=O)c1	10	6	-2	-20	57*
Cc1ccccc1NC(NC(=O)c1cccnc1)C(Cl)(Cl)Cl (configuration not stated)	5	-4	-5	2	26
O=C(NCc1ccccc1)C1=C[C@@H](c2coc3ccccc3c2=O)C[C@@H](OCCCCO)O1	14	1	41*	6	17
Cc1sc2nc(COC(=O)c3ccc(N4CCCC4)c([N+](=O)[O-])c3)[nH]c(=O)c2c1C	2	3	-7	-6	-3
CC(=O)N(C)N(C)c1cc(C)nc(N)n1	2	-3	-6	-2	-7
COC(=O)c1c(NC(=O)c2c(-c3ccccc3Cl)noc2C)sc2c1CCC2	41*	-13	2	-24	-117
Cc1nonc1OCCNCCNc1ccccc1[N+](=O)[O-]	11	1	6	-5	5
COc1ccc(C2=Nn3c(nnc3-c3ccco3)SC2)cc1	-5	0	-11	-17	51*
CC1(C)CC(=O)C(N=Nc2ccc(Br)cc2)=C(O)C1	75*	26	19	25	20
COCCN=C1NN=C(c2ccc(C)c([N+](=O)[O-])c2)CS1	6	-11	-22	-7	-2
Cc1noc(C)c1COC(=O)C(c1ccccc1)c1ccccc1	10	-1	-5	-4	58*
SMILES	FXIIa inh	FXIa inh	thrombin 1536	KLK5 inh	m-calpain inh
O=Cc1ccc(OCC(=O)Nc2ccccc2C(F)(F)F)cc1	64*	33	31	11	27
CCOC(=O)c1ccc(NC(=O)Nc2cccc(C)n2)cc1	20	45*	15	11	36
Cc1ccc(O)c(-c2cc(-c3ccccc3[N+](=O)[O-])[nH]n2)c1	27	22	1	-4	27
Cc1cc(C)cc(OCC(=O)Nc2ccc(N3CCCC3)cc2)c1	45*	16	2	6	8
COc1ccc(Br)cc1/C=N/NC(=O)CN1CCN(Cc2ccccc2)CC1	5	-17	-6	41*	-13
CCn1c(COc2ccc(Cl)cc2)nnc1SCc1ccc(C#N)cc1	2	-3	-6	1	-3
C=CCNC(=S)NCc1cccnc1	11	9	-6	-14	11
CCCC/C(O)=N\S(=O)(=O)c1ccc(N=NN(C)C)cc1	34	10	32	70*	28
C=CCc1ccc(OCCOc2ccc(/C=N/n3cnnc3)cc2OCC)c(OC)c1	14	5	2	-6	-184
O=C1c2cccc3cccc(c23)C(=O)N1CCN1CCN(C(=S)Nc2ccc(Cl)cc2)CC1	18	20	-14	-2	54*
Cc1ccc(NC(CC(=O)c2ccccc2)c2ccc(F)cc2)cc1 (configuration not stated)	9	-1	0	0	34
Cc1c(O)ccc(C(=O)CN2C(=O)c3ccccc3C2=O)c1O	12	3	4	-9	78*
CCC(=O)N1CCN=C1SCc1ccc(Cl)cc1	16	2	5	6	5
CC(=O)N1CCCc2cc(S(=O)(=O)N3CCc4ccccc4C3)ccc21	10	1	-6	-2	25
CCOc1ccc(NC(=S)N(CCCN2CCOCC2)Cc2cn(C)c3ccccc23)cc1	8	2	2	-2	-11
O=C(NC(NCC1CCCO1)C(Cl)(Cl)Cl)c1cccc2ccccc12 (configuration not stated)	21	4	-9	-16	-41
O=C(O)c1ccc(/C=N/NC(=O)c2ccc(F)cc2)cc1	-1	-6	68*	-4	0
NC(=O)/C(=N\OC(=O)c1ccco1)c1nc(-c2ccc(Br)cc2)cs1	41*	5	78*	-103	-14
NC(=O)N[C@@H](Cc1c[nH]c2ccccc12)C(=O)OCC(=O)N1CCCCC1	39	38	-19	30	14
Cc1cccc(N=C2NC(=O)/C(=C\c3cccs3)S2)c1	7	6	-3	-4	17
CCOC(=O)N1CCN(C(=O)CSc2nnc(CNC(=O)c3c(F)cccc3Cl)o2)CC1	22	-1	13	42*	23
Nc1nonc1-c1nc2ccccc2n1CC(=O)N/N=C/c1ccc(-c2cccc(C(=O)O)c2)o1	10	3	-5	-1	-69
O=C(O)c1ccccc1C(=O)NCc1cccnc1	15	1	2	7	9
CCc1cc2c3c(c1)C(C)CC(C)(C)N3C(=O)/C2=C1\SC(=O)NC1=O (configuration not stated)	6	-4	-1	18	57*
C=C(C)COc1ccc(-c2[nH]ncc2Oc2ccccc2OCC)c(O)c1	16	3	-1	13	45
N#Cc1c(/N=C/c2ccco2)sc2c1CCC2	9	13	104*	19	9

Screening data from PubChem.
